Hck Nef HTS – inhibitors of Nef-activated human Hck kinase, primary screen, biochemical, Z-Lyte FRET, 384-well, Hck-YEEI; AID 463187, 2010; Tyrosine-protein kinase HCK (Homo sapiens), P08631; inhibition, % at 20 µM; Recombinant Hck-YEEI plus Nef, Z-Lyte FRET kinase assay; hit rate 0.68% among 220,000;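 active = Hck-Nef kinase inhibition above about 50%, limit read from the data; inactive = inhibition below that limit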;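 note: 0% = DMSO with Hck plus Nef and 100% = Hck alone without Nef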
Runt-SMMHC FRET – inhibitors of RUNX1 Runt–CBFb-SMMHC binding, primary screen, biochemical, FRET, Cerulean-Runt, Venus-CBFb-SMMHC, uHTS; Cerulean-Runt/Venus-CBFb-SMMHC FRET ratio 530/480, 1 h; Runt-related transcription factor 1 (Homo sapiens) + Core-binding factor subunit beta …; hit rate 0.74% among 220,000; inhibition, % at 20 µM;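 active = mean inhibition across duplicate retests at 20 µM reaching about 50%, limit read from the data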;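 note: 0% = DMSO wells and 100% = wells with excess untagged CBFb-SMMHC; inhibitors lower the FRET ratio by blocking Runt binding to CBFb-SMMHC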
Target sequence (Q01196 whole entry, looked up): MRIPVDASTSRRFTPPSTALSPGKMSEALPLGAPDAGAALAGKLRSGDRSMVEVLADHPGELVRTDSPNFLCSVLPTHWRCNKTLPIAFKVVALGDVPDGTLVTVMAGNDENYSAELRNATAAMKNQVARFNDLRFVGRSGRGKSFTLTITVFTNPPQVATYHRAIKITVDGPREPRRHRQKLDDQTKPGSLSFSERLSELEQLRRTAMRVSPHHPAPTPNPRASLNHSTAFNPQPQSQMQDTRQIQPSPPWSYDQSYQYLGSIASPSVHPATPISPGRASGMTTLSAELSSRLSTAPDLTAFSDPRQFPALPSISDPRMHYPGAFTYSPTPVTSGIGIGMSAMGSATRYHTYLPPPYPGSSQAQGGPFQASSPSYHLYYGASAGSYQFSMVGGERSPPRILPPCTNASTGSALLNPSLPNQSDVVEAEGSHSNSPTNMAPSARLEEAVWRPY
Target sequence (Q13951 whole entry, looked up): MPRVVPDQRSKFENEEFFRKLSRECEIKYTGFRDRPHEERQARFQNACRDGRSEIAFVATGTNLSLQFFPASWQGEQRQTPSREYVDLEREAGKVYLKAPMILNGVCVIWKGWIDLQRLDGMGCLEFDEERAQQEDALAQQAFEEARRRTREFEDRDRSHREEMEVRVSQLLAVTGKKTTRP
Runt-CBFb FRET – inhibitors of RUNX1 Runt–CBFb binding, primary screen, biochemical, FRET, Cerulean-Runt, Venus-CBFb, uHTS. Runt-related transcription factor 1 (Homo sapiens) + Core-binding factor subunit beta …. Cerulean-Runt/Venus-CBFb FRET ratio 530/480, 1 h. inhibition, % at 20 µM. hit rate 0.46% among 220,000. AID 1496, 2009;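 active = inhibition over about 50% at 20 µM in the single-dose screen, limit read from the data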;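 note: 0% = DMSO wells and 100% = excess unlabeled CBFb competitor control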
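Reagent – Venus-CBFb binding partner, 100 nM · Assay system – Cerulean-tagged RUNX1 Runt domain (FRET donor) fusion protein · Input – 100 nM per protein · Incubation – two 1 h room-temperature incubations shielded from light · Measured by – FRET fluorescence · Medium – Tris buffer pH 7.5 with salts and BSA · Benchmarks – unlabeled CBFb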
RanGTP-Impb inh – inhibitors of RanGTP-importin-beta interaction, primary screen, biochemical, FRET, CFP-Ran, YFP-importin-beta, homogeneous | Ran GTPase (GTP-bound) - importin-beta complex | cell-free CFP-Ran/YFP-importin-beta FRET ratio | inhibition, % (no concentration beside the values) | hit rate 1.1% among 300,000 | AID 2216, 2009;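 active = more than half of the replicate wells show a fall in the fluorescence ratio signal beyond about 16%, limit read from the data, passing the limit was not always enough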;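 note: 0% = DMSO wells and 100% = Ran loaded with GDP instead of GTP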
YIC counter – YIC intramolecular FRET probe signal interference, dose response, counter-screen for RanGTP-importin-beta inhibitor project, biochemical, fluorescence FRET | hit rate 40% among 1,000 | IC50, µM | Purified YIC probe, intramolecular FRET ratio YFP/CFP | AID 435026, 2010 | shares compounds with RanGTP-Impb inh;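 active = fitted half-maximal inhibitory concentration no more than tenfold above the top dose tested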
Starred values were filed as active, the others as inactive; ? = inconclusive; · = no result given. Most compounds without a hit are left out; they make up all but 1.8% or so of the library.

SMILES	Hck Nef HTS	Runt-SMMHC FRET	Runt-CBFb FRET	RanGTP-Impb inh	YIC counter
COCCN(CCOC)Cc1c(O)ccc2c1O/C(=C\c1ccco1)C2=O	·	·	·	-57.3	·
O=C(CNC(=O)c1ccc(Br)o1)NCC(=O)OCc1ccccc1	·	·	·	-0.1	·
CCOC(=O)c1ccc(NC(=O)Nc2c(C)nn(C)c2C)cc1	0.4	2.8	-0.2	-0.5	·
C=CCC1(CC=C)CCCN1C(=O)C1CCC(=O)N(CCc2ccc(OC)cc2)C1 (stereo unspecified)	·	·	·	0.1	·
Cc1ccc(-c2nc(CSCC(=O)N3CCN(c4ccccn4)CC3)c(C)o2)cc1	5.8	-0.5	2.5	-0.9	·
Cc1nn(C)c(C)c1NC(=O)CSc1nc(C2CC2)nc2c1cnn2-c1ccccc1	24.2	-0.7	-1.8	-4.2	·
Cc1c(C=O)c2ccccn2c1C(=O)c1ccccc1Cl	·	·	·	1.7	·
Cc1ccc(-c2c(C(=O)N/N=C/c3ccc4c(c3)OCO4)nnn2-c2nonc2N)cc1	·	·	·	22.8*	>50
COc1ccc(S(=O)(=O)N2CCC(O)(c3cccnc3)CC2)cc1OC	22.1	2.2	·	?	·
CCOCCCn1c(=N)c(C(=O)NCc2ccc3c(c2)OCO3)cc2c(=O)n3cccc(C)c3nc21	7.4	163.0*	60.5*	29.2*	18*
CCOC(=O)N1CCN(/C=C(\C#N)c2nc3ccccc3s2)CC1	3.5	-2.4	-1.8	20.6*	>50
CCOC(=O)c1c(/N=C/c2ccc(C)cc2O)sc2c1CCN(C)C2	17.1	-2.5	14.0	59.8*	>26
Cc1ccc(Cn2nnc3c(=O)[nH]c(C4CCN(S(=O)(=O)c5ccccc5F)CC4)nc32)cc1	·	·	·	1.5	·
CCCOC(=O)CSC1=C(C#N)C(c2ccccc2OCC)C(C#N)C(=O)N1 (stereo unspecified)	0.7	3.5	1.9	21.3*	>50
CCCCCCC(C)NC(=S)Nc1cc(S(=O)(=O)N(C)C)ccc1C (stereo unspecified)	2.1	-3.4	-1.8	2.6	·
O=C(CCNC(=O)C1CCN(S(=O)(=O)c2ccccc2)CC1)NCc1ccccc1Cl	·	·	·	-8.9	·
Cc1noc(C)c1C(=O)Nc1sc2c(c1C(N)=O)CCC2	2.0	-2.0	-0.9	25.7*	>50
Cc1nn(-c2ccccc2)c(Cl)c1/C=N/Nc1nncc(=O)[nH]1	2.9	-0.4	-0.5	1.9	·
COc1ccc(N2CCN(c3nc4c(C)cccn4c(=O)c3C=C(C#N)C#N)CC2)cc1	·	·	·	2.8	·
O=C(Cc1n[nH]c(=O)c2ccccc12)NCc1ccccn1	-0.4	3.6	1.2	22.8*	>50
CN(C)S(=O)(=O)c1ccc(N2CCCC2)c(C(=O)NC(c2ccccc2)c2ccccc2)c1	-0.8	-5.0	-1.5	19.1*	>50
CCCc1n(CC(O)COCc2ccccc2)c2ccccc2[n+]1C (stereo unspecified)	-4.5	12.8	-8.4	35.1*	>50
Clc1ccc(/C=C/c2ncc3ccccn23)cc1	25.9	·	·	23.8*	2.54*
COCCCn1c(=N)c(C(=O)NCc2ccc3c(c2)OCO3)cc2c(=O)n3ccccc3nc21	8.0	172.3*	79.0*	36.0*	24.9*
CCN1CCN(c2cc(=O)n(Cc3ccc(F)cc3)c(=O)[nH]2)CC1	17.5	-6.1	-78.7	28.8*	>50
SMILES	Hck Nef HTS	Runt-SMMHC FRET	Runt-CBFb FRET	RanGTP-Impb inh	YIC counter
O=C(c1ccco1)c1cc2c(ccc3ccccc32)oc1=O	-1.0	30.2	18.7	24.0*	21.1*
CC(C)SCC(=O)Nc1ncc2c(n1)-c1ccccc1CC2	31.1	17.6	6.6	18.4*	3.48*
CCOc1ccc(NC(=S)N(CCN2CCOCC2)Cc2ccc3c(c2)CCCN3CC)cc1	35.6	2.0	-1.4	4.7	·
O=c1[nH]c(-[n+]2ccc3ccccc3c2)c(/C=N/N=C(\[O-])c2ccccc2)s1	·	·	·	24.7*	>50
CC1(C)CNC(=O)C=C(c2ccccc2)C1	1.9	2.3	-0.1	22.9*	>50
NS(=O)(=O)c1ccc(CCNC(=O)C2CCN(S(=O)(=O)c3ccc(Br)s3)CC2)cc1	16.8	2.6	-0.8	23.9*	>50
CCN1CCc2c(sc(NC(=O)Cc3ccccc3)c2C(=O)OC)C1	·	·	·	42.2*	>50
Fc1ccc2[nH]c3c(c2c1)CN(C(=S)NCc1ccccc1)CC3	-3.7	-17.7	-9.6	-3.2	·
CCCN1CCN(C2CCCCC2NS(=O)(=O)c2ccccc2)CC1 (stereo unspecified)	·	·	·	3.1	·
Cn1c(=O)c2c(ncn2CCOc2ccc(F)cc2)n(C)c1=O	·	·	·	16.4*	>50
CN(C)c1nc(-c2ccccc2)cc(C(F)(F)F)c1C#N	11.1	94.8*	37.7	29.4*	10.4*
Cc1ccc(-n2nc3c(c2NC(=O)c2ccccc2)CS(=O)(=O)C3)cc1C	·	·	·	-2.3	·
N#C/C(=C\c1ccc(-c2ccc(F)cc2)o1)C(=O)Nc1nc(-c2cccs2)cs1	19.8	-31.7	-8.8	18.6*	>50
COc1ccc(C(=O)O)cc1S(=O)(=O)N(C)C	16.9	-1.2	0.3	26.2*	>50
Cc1ccnc(SCC(=O)Nc2sccc2C#N)n1	·	·	·	-5.4	·
CC#CC(=O)N1CCC(C(=O)Nc2ccc(Oc3ccccc3)nc2)CC1	·	·	·	17.6*	>50
c1c2c(cc3sc(N4CCOCC4)nc13)OCCO2	1.8	-0.5	0.1	22.8*	>50
Cc1cc(-c2nn(-c3ccccc3)cc2/C=C2\SC(N)=NC2=O)ccc1OC(C)C	-0.5	-40.3	-0.5	-1.7	·
COc1cc(OC)cc(C(=O)N[C@H](C(=O)NCc2ccccc2)C(C)C)c1	·	·	·	1.3	·
COc1cccc(-c2cc(C(=O)NC3CC3)c3ccccc3n2)c1	·	·	·	19.0*	>50
O=C(Nc1ccc(O)c(-c2nc3ccccc3s2)c1)c1cccs1	0.5	-43.0	-8.1	1.3	·
Cc1c2ccccc2nc2c(F)c(NCCO)c(F)c(F)c12	-1.5	3.1	2.4	-9.8	·
OCCN1CCN(c2nc(-c3ccccc3)c3cc(Cl)ccc3n2)CC1	0.1	51.8*	·	18.4*	24.4*
c1ccc2nc(N3CCN(Cc4ccc5c(c4)OCO5)CC3)cnc2c1	-9.8	-0.7	0.4	1.6	·
CCOC(=O)c1c(NC(=O)Nc2ccc(F)cc2)sc2c1CCN(C)C2	6.0	15.1	15.8	20.5*	>50
COC(=O)COc1ccc2c(c1)O/C(=C\c1ccco1)C2=O	·	·	·	17.8*	28.7*
Cc1ccc(NC(=O)CN2C(=O)S/C(=C\c3cc(C)n(-c4ccc(C(=O)O)cc4)c3C)C2=O)cc1	6.7	5.4	6.0	4.9	·
O=c1cc(N2CCCCCC2)[nH]c(=O)n1-c1ccccc1Cl	16.2	1.1	-1.2	·	·
CC(=O)N(\C=C/C=C/C=C1\Sc2ccccc2C1=O)c1ccccc1	34.8	-31.7	-3.6	11.5	·
CCOC(=O)c1sc(NC(=O)Nc2ccc(F)cc2)nc1C	-0.4	2.4	1.1	18.4*	>50
